Assay results from ChEMBL document CHEMBL1777748 (Bioorg Med Chem Lett, 2011).
The source made the active and inactive calls. The rule behind the calls is not given here.

Legend:
[1] = biological target: T1, Prostaglandin D2 receptor 2 (Homo sapiens, UniProt Q9Y5Y4); experiment: Displacement of [3H]-PGD2 from CRTh2 receptor by scintillation proximity assay
T1 sequence (Q9Y5Y4 whole entry): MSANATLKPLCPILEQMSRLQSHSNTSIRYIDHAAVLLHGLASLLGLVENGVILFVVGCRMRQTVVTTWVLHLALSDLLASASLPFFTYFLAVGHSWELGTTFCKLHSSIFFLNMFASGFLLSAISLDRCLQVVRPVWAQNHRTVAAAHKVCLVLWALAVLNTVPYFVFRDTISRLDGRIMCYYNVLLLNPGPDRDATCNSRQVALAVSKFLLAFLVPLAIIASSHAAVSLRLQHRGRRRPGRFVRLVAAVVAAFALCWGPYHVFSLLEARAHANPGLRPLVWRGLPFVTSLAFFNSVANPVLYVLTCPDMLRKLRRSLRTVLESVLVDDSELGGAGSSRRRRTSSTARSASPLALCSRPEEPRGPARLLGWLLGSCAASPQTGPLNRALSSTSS

[2] = Intrinsic clearance in rat hepatocytes assessed per 1 x 10^6 cells
[3] = Intrinsic clearance in human liver microsomes
[4] = Lipophilicity, log D of the compound at pH 7.4; settings: buffer
[5] = biological target: T1, Prostaglandin D2 receptor 2; experiment: Antagonist activity at human CRTh2 receptor expressed in HEK cells assessed as inhibition of PGD2-induced calcium flux; assay type: functional, cell-based, HEK293
In short: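 PGD2-driven Ca2+ flux in HEK cells transfected with human CRTh2, read as antagonism of the response.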

[6] = biological target: T2, Prostaglandin D2 receptor 2 (Homo sapiens) (UniProt Q9Y5Y4); experiment: Partial agonist activity at human CRTh2 receptor expressed in HEK cells assessed as stimulation of calcium flux; assay type: functional, cell-based; settings: HEK293
T2 sequence (whole entry): T1 sequence (Q9Y5Y4 whole entry)

[7] = biological target: T2, Prostaglandin D2 receptor 2 (Homo sapiens); experiment: Displacement of [3H]-PGD2 from CRTh2 receptor at 10 uM by scintillation proximity assay
In short: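 Scintillation proximity binding with [3H]-PGD2 as radioligand; reported values are means of more than 2 measurements.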

[8] = biological target: T2, Prostaglandin D2 receptor 2 (Homo sapiens); settings: HEK293, 10 uM

Compound | IC50 [1] [nM] | hepatocyte CLint [2] [µL/min/1e6 cells] | microsomal CLint ([3]; liver microsomes) [µL/min/mg] | further results
CCS(=O)(=O)c1ccc(-c2cc(C(F)(F)F)ccc2OCc2nnn[nH]2)c(C)c1 | 891 |  |  | 
O=C(O)COc1ccc([N+](=O)[O-])cc1-c1ccccc1 | 251 |  |  | IC50 [5]: 178 nM
N#Cc1ccc(OCC(=O)O)c(-c2ccccc2)c1 | 355 | < 3 | 6 | IC50 [5]: 251 nM
CCS(=O)(=O)c1ccc(-c2cc(Cl)ccc2OCC(=O)O)c(C(F)(F)F)c1 | 293 |  |  | 
O=C(O)COc1ccc(C(F)(F)F)cc1-c1ccc(Cl)cc1 | 50 | < 3 | 11 | logD [4]: 0.9
CCS(=O)(=O)c1ccc(-c2cc(Cl)ccc2OCC(=O)O)cc1 | 19 | < 3 | 7 | 
CS(=O)(=O)c1ccc(-c2cc(C(F)(F)F)ccc2OCC(=O)O)cc1 | 36 | < 3 | < 3 | Activity [6]: Active
O=C(O)COc1ccc(C(F)(F)F)cc1-c1ccc2c(c1)CCS2(=O)=O | 126 | 13 | 6 | 
CCC(Oc1ccc(C(F)(F)F)cc1-c1ccc(S(=O)(=O)CC)cc1C)C(=O)O (centres undefined) | 178 |  |  | logD [4]: 0.3
CCS(=O)(=O)c1ccc(-c2cc(C(F)(F)F)ccc2OC(C)(C)C(=O)O)c(C)c1 | 3980 |  |  | 
CCS(=O)(=O)c1ccc(-c2cc(C(F)(F)F)ccc2OCC(N)=O)c(C)c1 | 5650 | 29 | < 3 | logD [4]: 2.8
CCS(=O)(=O)c1ccc(-c2cc(Cl)ccc2OCC(=O)O)c(C)c1 | 4.1 |  |  | 
COc1ccc(-c2cc(C(F)(F)F)ccc2OCC(=O)O)cc1 | 251 | 47 | 12 | logD [4]: 0.3
O=C(O)COc1ccc(-c2nccs2)cc1-c1ccccc1 | 1780 |  |  | IC50 [5]: 501 nM
CCCCOc1ccccc1-c1cc(C(F)(F)F)ccc1OCC(=O)O | 10 | 9 | 6 | 
CCS(=O)(=O)c1ccc(-c2cc(C(F)(F)F)ccc2O[C@@H](C)C(=O)O)c(C)c1 | 355 | 10 |  | 
N#Cc1ccc(-c2cc(C(F)(F)F)ccc2OCC(=O)O)cc1 | 126 |  |  | 
Cc1ccc(OCC(=O)O)c(-c2ccccc2)c1 | 794 | < 3 | 12 | IC50 [5]: 708 nM
CCS(=O)(=O)c1ccc(-c2cc(Cl)ccc2OCC(=O)O)c(F)c1 | 7.9 | 4 |  | microsomal CLint ([3]; microsomes): < 3 µL/min/mg
CCSc1ccc(-c2cc(C(F)(F)F)ccc2OCC(=O)O)cc1 | 8.9 |  |  | 
CCc1ccc(OCC(=O)O)c(-c2ccc(S(C)(=O)=O)cc2)c1 |  | 13 |  | microsomal CLint ([3]; microsomes): < 3 µL/min/mg
O=C(O)COc1ccccc1-c1ccccc1 |  |  |  | inhibition [7]: 41%
CCS(=O)(=O)c1cccc(-c2cc(C(F)(F)F)ccc2OCC(=O)O)c1 | 56 | < 3 | 12 | 
CN(c1ccc(-c2cc(F)ccc2OCC(=O)O)c(Cl)c1)S(C)(=O)=O | 2.2 |  |  | 
O=C(O)COc1ccc(Cl)cc1-c1ccccc1 | 251 |  |  | 
CS(=O)(=O)c1ccc(OCC(=O)O)c(-c2ccccc2)c1 | 541 | 6 | < 3 | Activity [6]: Active
Nc1ccc(OCC(=O)O)c(-c2ccccc2)c1 | 8910 | 64 | < 3 | inhibition [8]: 17%
CCS(=O)(=O)c1ccc(-c2cc(C(F)(F)F)ccc2CCC(=O)O)c(C)c1 | 2.5 | 25 | < 4 | 
O=C(O)COc1ccc(Br)cc1-c1ccccc1 | 316 | 7 | < 3 | IC50 [5]: 158 nM

More lines, main results first:

IC50 [1] [nM] | hepatocyte CLint [2] [µL/min/1e6 cells] | microsomal CLint ([3]; liver microsomes) [µL/min/mg] | Compound | further results
0.6 | < 3 | < 3 | CCS(=O)(=O)c1ccc(-c2cc(C(F)(F)F)ccc2O[C@H](C)C(=O)O)c(Cl)c1 | logD [4]: 0
0.6 | < 5 | < 3 | C[C@@H](Oc1ccc(C(F)(F)F)cc1-c1cccc(C#N)c1)C(=O)O | 
1.5 | < 3 | 7 | CCS(=O)(=O)c1ccc(-c2cc(Cl)ccc2OCC(=O)O)c(Cl)c1 | 
0.8 | < 3 | 13 | CN(c1ccc(-c2cc(C(F)(F)F)ccc2OCC(=O)O)cc1)S(C)(=O)=O | 
0.3 | < 5 | < 3 | CCS(=O)(=O)c1ccc(-c2cc(C(F)(F)F)ccc2OCC(=O)O)c(Cl)c1 | 
1.3 | 18 | 9 | CCN(CC)S(=O)(=O)c1ccc(-c2cc(C(F)(F)F)ccc2OCC(=O)O)cc1 | logD [4]: 0.7
0.4 | < 3 | < 3 | Cc1cc(N(C)S(C)(=O)=O)ccc1-c1cc(C(F)(F)F)ccc1OCC(=O)O | 
1.6 | 23 | < 3 | CCS(=O)(=O)c1ccc(-c2cc(C(F)(F)F)ccc2O[C@H](C)C(=O)O)c(C)c1 | 
0.1 |  |  | CN(c1ccc(-c2cc(C(F)(F)F)ccc2OCC(=O)O)c(Cl)c1)S(C)(=O)=O | 
0.6 | 5 | 10 | CS(=O)(=O)c1ccc(-c2cc(Cl)ccc2OCC(=O)O)c(Cl)c1 | 
0.2 | < 3 |  | Cc1ccc(C#N)cc1-c1cc(C(F)(F)F)ccc1OCC(=O)O | microsomal CLint ([3]; microsomes): < 3 µL/min/mg; logD [4]: 0.2
< 0.4 | < 3 | < 3 | N#Cc1cccc(-c2cc(C(F)(F)F)ccc2OCC(=O)O)c1 | logD [4]: 0.1
2 | 20 |  | O=C(O)COc1ccc(C(F)(F)F)cc1-c1ccccc1-c1ccccc1 | microsomal CLint ([3]; microsomes): < 3 µL/min/mg; logD [4]: 1.4
0.2 |  |  | CS(=O)(=O)c1ccc(-c2cc(C(F)(F)F)ccc2OCC(=O)O)c(Cl)c1 | 
0.2 | < 3 |  | N#Cc1ccc(F)c(-c2cc(C(F)(F)F)ccc2OCC(=O)O)c1 | microsomal CLint ([3]; microsomes): < 4 µL/min/mg
